Data taken from ChEMBL document CHEMBL4725492, “Dioxane-Linked Amide Derivatives as Novel Bacterial Topoisomerase Inhibitors against Gram-Positive Staphylococcus aureus” (ACS Med Chem Lett, 2020).
Values after ≈ are worked out from the molar mass of the structure shown. One block for each compound: values may come before it. Active and inactive are the calls of the source. No cut-off for these calls is given here.

Columns and labels:
[1] = Growth inhibition of human K/VP.5 cells incubated for 48 hrs by sulforhodamine B assay; assay type: functional
Topoisomerase IV [2] = molecular target: Topoisomerase IV (Staphylococcus aureus, UniProt P0C1S7+P0C1U9); experiment: (§1) Inhibition of Staphylococcus aureus topoisomerase-4 assessed as reduction in decatenation of kinetoplast DNA agarose gel electrophoresis method; assay type: protein-complex assay
Staphylococcus aureus [3] = experiment: Antibacterial activity against Staphylococcus aureus 3527 by CLSI based agar dilution method; assay type: functional
[4] = molecular target: T1, DNA gyrase (Staphylococcus aureus) (UniProt P0A0K8+P20831); experiment: Inhibition of Staphylococcus aureus DNA gyrase assessed as single-strand break at 20 uM using relaxed pBR322 as substrate by ethidium bromide-based gel electrophoresis; assay type: protein-complex assay
In short: (§2)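 S. aureus gyrase-mediated DNA cleavage: compound was incubated with enzyme and DNA, and products were resolved on an ethidium-stained gel into negatively supercoiled, nicked (single-strand break) and linear (double-strand break) forms. Lane fluorescence was corrected for differential band emission. Percent of each form was calculated, and enzyme-only cleavage was subtracted. Concentrations spanned 0.1 nM–200 μM, with a 20 μM single-point screen. Results are mean ± SD or range.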

Staphylococcus aureus [5] = experiment: Antibacterial activity against Staphylococcus aureus D83N by CLSI based agar dilution method; assay type: functional
Staphylococcus aureus [6] = experiment: Antibacterial activity against Staphylococcus aureus ATCC 29213 by CLSI based agar dilution method; assay type: functional
[7] = molecular target: Voltage-gated inwardly rectifying potassium channel KCNH2 (Homo sapiens, UniProt Q12809); experiment: Inhibition of human ERG; details: human
Voltage-gated inwardly rectifying potassium channel KCNH2, sequence (Q12809 whole entry): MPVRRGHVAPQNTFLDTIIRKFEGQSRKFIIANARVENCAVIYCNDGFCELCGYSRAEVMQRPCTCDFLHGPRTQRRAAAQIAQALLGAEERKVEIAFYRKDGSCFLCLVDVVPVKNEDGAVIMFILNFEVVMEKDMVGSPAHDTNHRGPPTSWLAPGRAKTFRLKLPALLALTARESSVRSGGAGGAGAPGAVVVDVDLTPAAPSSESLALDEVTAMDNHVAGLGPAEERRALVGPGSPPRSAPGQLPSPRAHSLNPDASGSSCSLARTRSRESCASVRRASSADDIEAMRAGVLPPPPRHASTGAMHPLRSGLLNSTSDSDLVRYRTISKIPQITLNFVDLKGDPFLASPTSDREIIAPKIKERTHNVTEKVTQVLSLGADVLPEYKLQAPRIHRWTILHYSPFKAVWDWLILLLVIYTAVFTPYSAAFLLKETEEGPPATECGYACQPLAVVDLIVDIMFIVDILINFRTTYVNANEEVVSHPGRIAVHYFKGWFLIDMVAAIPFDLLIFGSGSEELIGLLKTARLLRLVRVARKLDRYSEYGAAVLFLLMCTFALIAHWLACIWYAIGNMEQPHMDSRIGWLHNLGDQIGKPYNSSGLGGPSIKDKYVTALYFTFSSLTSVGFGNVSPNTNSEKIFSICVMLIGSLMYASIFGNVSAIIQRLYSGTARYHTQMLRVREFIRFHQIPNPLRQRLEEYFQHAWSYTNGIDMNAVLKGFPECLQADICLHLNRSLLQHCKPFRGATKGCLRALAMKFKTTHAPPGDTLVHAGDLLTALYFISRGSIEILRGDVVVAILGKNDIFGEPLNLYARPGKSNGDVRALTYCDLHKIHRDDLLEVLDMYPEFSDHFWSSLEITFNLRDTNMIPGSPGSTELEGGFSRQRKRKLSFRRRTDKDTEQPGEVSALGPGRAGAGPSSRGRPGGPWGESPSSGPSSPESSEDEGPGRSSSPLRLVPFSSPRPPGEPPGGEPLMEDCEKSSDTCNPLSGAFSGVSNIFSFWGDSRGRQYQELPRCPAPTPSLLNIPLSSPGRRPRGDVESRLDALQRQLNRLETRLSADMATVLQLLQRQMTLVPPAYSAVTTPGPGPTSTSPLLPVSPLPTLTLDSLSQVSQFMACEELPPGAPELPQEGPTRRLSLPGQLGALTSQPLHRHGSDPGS

DNA gyrase = DNA gyrase (Staphylococcus aureus, UniProt P0A0K8+P20831); experiment: Inhibition of Staphylococcus aureus DNA gyrase using relaxed pBR322 as substrate by gel electrophoresis; assay type: protein-complex assay
[8] = molecular target: T1, DNA gyrase (Staphylococcus aureus); experiment: Inhibition of Staphylococcus aureus DNA gyrase assessed as double-strand break at 20 uM using relaxed pBR322 as substrate by ethidium bromide-based gel electrophoresis; assay type: protein-complex assay; in short: as §2
[9] = molecular target: DNA topoisomerase 2-alpha (Homo sapiens, UniProt P11388); experiment: Inhibition of human topoisomerase 2alpha
DNA topoisomerase 2-alpha, sequence (P11388 whole entry): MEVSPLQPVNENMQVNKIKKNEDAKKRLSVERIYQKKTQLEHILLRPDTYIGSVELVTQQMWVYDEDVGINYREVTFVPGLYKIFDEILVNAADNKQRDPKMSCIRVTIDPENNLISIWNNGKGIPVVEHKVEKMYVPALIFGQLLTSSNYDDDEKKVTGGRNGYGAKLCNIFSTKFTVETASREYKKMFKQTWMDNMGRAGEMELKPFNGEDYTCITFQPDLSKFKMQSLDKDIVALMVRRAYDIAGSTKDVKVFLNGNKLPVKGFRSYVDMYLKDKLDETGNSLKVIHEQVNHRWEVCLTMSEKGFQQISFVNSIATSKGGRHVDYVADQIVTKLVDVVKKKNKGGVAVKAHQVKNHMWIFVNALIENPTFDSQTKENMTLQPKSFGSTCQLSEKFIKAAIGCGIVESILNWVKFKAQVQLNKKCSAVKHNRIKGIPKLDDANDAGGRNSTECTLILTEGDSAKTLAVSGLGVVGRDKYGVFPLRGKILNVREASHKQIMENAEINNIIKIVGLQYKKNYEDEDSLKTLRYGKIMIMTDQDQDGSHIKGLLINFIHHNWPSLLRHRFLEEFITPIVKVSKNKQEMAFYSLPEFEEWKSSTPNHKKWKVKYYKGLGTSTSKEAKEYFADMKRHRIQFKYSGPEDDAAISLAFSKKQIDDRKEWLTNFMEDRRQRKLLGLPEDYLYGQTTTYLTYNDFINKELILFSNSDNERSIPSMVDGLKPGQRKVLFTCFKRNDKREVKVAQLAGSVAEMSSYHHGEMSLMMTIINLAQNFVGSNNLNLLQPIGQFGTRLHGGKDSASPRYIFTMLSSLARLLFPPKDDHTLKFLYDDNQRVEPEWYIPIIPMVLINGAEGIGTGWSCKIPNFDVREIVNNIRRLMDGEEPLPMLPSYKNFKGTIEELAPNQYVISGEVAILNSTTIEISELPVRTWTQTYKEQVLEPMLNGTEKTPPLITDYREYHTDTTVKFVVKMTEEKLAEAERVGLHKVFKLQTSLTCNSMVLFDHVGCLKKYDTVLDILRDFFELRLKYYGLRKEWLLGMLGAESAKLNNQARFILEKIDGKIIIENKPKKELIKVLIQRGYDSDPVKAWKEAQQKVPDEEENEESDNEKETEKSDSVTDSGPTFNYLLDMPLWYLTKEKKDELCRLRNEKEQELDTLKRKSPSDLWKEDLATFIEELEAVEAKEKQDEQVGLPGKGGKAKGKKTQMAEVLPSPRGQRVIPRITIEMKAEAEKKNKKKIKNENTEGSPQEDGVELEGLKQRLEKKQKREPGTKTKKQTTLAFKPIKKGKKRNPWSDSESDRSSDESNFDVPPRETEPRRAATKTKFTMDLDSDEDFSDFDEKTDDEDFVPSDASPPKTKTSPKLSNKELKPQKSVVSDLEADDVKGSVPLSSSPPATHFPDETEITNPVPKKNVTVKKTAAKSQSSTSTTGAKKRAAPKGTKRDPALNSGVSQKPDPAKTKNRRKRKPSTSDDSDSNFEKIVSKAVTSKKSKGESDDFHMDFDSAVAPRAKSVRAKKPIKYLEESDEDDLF
In short: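 Human topoisomerase IIα decatenation activity was tested at a single concentration of 100 μM and reported as percent inhibition.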

K562 = experiment: Growth inhibition of human K562 cells incubated for 48 hrs by sulforhodamine B assay; assay type: functional
Staphylococcus aureus [10] = experiment: Antibacterial activity against Staphylococcus aureus USA300 by CLSI based agar dilution method; assay type: functional
Topoisomerase IV [11] = molecular target: Topoisomerase IV (Staphylococcus aureus, UniProt P0C1U9+P0C1S7); experiment: as §1; assay type: protein-complex assay
[12] = molecular target: T1, DNA gyrase (Staphylococcus aureus); experiment: Inhibition of Staphylococcus aureus DNA gyrase assessed as double-strand break at 100 uM using relaxed pBR322 as substrate by ethidium bromide-based gel electrophoresis; assay type: protein-complex assay
In short: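 Gyrase-mediated DNA cleavage reactions with test agent across 0.1–100 μM. Products were resolved on ethidium-stained gels into negatively supercoiled, nicked and linear forms. DSBs were taken as percent of total lane fluorescence in the linear band, correcting for the different emission of supercoiled versus linear and nicked DNA. Cleavage in enzyme-only controls was subtracted.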

Compound: COc1ccc2nccc(CC[C@H]3OC[C@H](NC(=O)c4ccc(C(F)(F)F)cc4)CO3)c2c1
- INH [1]: 8.9 µM
- IC50 (Topoisomerase IV [2]): > 200000 nM
- MIC (Staphylococcus aureus [3]): ≤ 0.5 µg/mL
- inhibition [4]: Active
- MIC (Staphylococcus aureus [5]): > 64 µg/mL
- MIC (Staphylococcus aureus [6]): 0.25 µg/mL (≈ 0.543 µM)
- INH [7]: > 30 µM
- IC50 (DNA gyrase): 1100 nM
- inhibition [8]: inactive
- inhibition (INH) [9]: Not Active
- INH (K562): 6.8 µM
- MIC (Staphylococcus aureus [10]): ≤ 0.5 µg/mL

Compound: COc1ccc2nccc(CC[C@H]3OC[C@H](NC(=O)c4cccc(Cl)c4)CO3)c2c1
- INH [1]: 50 µM
- IC50 (Topoisomerase IV [11]): Not Active
- MIC (Staphylococcus aureus [3]): 1 µg/mL (≈ 2.34 µM)
- inhibition [4]: Active
- MIC (Staphylococcus aureus [5]): > 32 µg/mL
- MIC (Staphylococcus aureus [6]): 2 µg/mL (≈ 4.68 µM)
- INH [7]: > 3 µM
- IC50 (DNA gyrase): 320 nM
- inhibition [8]: inactive
- INH (K562): <200 µM
- MIC (Staphylococcus aureus [10]): 1 µg/mL (≈ 2.34 µM)

Compound: COc1ccc2nccc(CC[C@H]3OC[C@H](NC(=O)c4ccc5c(c4)NC(=O)CO5)CO3)c2c1
- INH [1]: >200 µM
- IC50 (Topoisomerase IV [2]): 890 nM
- MIC (Staphylococcus aureus [3]): 0.5 µg/mL (≈ 1.08 µM)
- MIC (Staphylococcus aureus [5]): > 64 µg/mL
- MIC (Staphylococcus aureus [6]): 0.25 µg/mL (≈ 0.539 µM)
- IC50 (DNA gyrase): 60 nM
- INH (K562): >200 µM
- MIC (Staphylococcus aureus [10]): 0.25 µg/mL (≈ 0.539 µM)

- MIC (Staphylococcus aureus [6]): > 8 µg/mL
- MIC (Staphylococcus aureus [10]): > 8 µg/mL
Compound: COc1ccc2nccc(CC[C@H]3OC[C@H](NC(=O)c4ccc(C#N)cc4)CO3)c2c1

Compound: COc1ccc2nccc(CC[C@H]3OC[C@H](NC(=O)[C@H]4CC[C@H](O)CC4)CO3)c2c1
- MIC (Staphylococcus aureus [3]): > 64 µg/mL
- MIC (Staphylococcus aureus [5]): > 64 µg/mL
- MIC (Staphylococcus aureus [6]): > 64 µg/mL
- MIC (Staphylococcus aureus [10]): > 64 µg/mL

Compound: COc1ccc2nccc(CC[C@H]3OC[C@H](NC(=O)c4ccc(F)cc4)CO3)c2c1
- MIC (Staphylococcus aureus [3]): > 256 µg/mL
- MIC (Staphylococcus aureus [5]): > 256 µg/mL
- MIC (Staphylococcus aureus [6]): > 256 µg/mL
- MIC (Staphylococcus aureus [10]): > 256 µg/mL

Compound: COc1ccc2nccc(CC[C@H]3OC[C@H](NC(=O)[C@H]4CC[C@H](N)CC4)CO3)c2c1
- MIC (Staphylococcus aureus [3]): > 64 µg/mL
- MIC (Staphylococcus aureus [5]): > 64 µg/mL
- MIC (Staphylococcus aureus [6]): > 64 µg/mL
- MIC (Staphylococcus aureus [10]): > 64 µg/mL

- inhibition [12]: Active
Compound: O=C(O)c1cn(C2CC2)c2cc(N3CCNCC3)c(F)cc2c1=O

Compound: COc1ccc2nccc(CC[C@H]3OC[C@H](NC(=O)CC4CCCCC4)CO3)c2c1
- MIC (Staphylococcus aureus [3]): > 64 µg/mL
- MIC (Staphylococcus aureus [5]): > 64 µg/mL
- MIC (Staphylococcus aureus [6]): > 64 µg/mL
- MIC (Staphylococcus aureus [10]): > 64 µg/mL

Compound: COc1ccc2nccc(CC[C@H]3OC[C@H](NC(=O)c4cccnc4)CO3)c2c1
- MIC (Staphylococcus aureus [3]): 128 µg/mL (≈ 325 µM)
- MIC (Staphylococcus aureus [5]): 128 µg/mL (≈ 325 µM)
- MIC (Staphylococcus aureus [6]): 256 µg/mL (≈ 651 µM)
- MIC (Staphylococcus aureus [10]): 128 µg/mL (≈ 325 µM)

Compound: COc1ccc2nccc(CC[C@H]3OC[C@H](NC(=O)c4ccc(Cl)c(Cl)c4)CO3)c2c1
- IC50 (Topoisomerase IV [2]): > 200000 nM
- MIC (Staphylococcus aureus [3]): 0.5 µg/mL (≈ 1.08 µM)
- inhibition [4]: Active
- MIC (Staphylococcus aureus [5]): > 32 µg/mL
- MIC (Staphylococcus aureus [6]): 0.125 µg/mL (≈ 0.271 µM)
- IC50 (DNA gyrase): 590 nM
- inhibition [8]: inactive
- MIC (Staphylococcus aureus [10]): 0.125 µg/mL (≈ 0.271 µM)

Compound: COc1ccc(C(=O)N[C@H]2CO[C@H](CCc3ccnc4ccc(OC)cc34)OC2)cc1
- IC50 (Topoisomerase IV [2]): 106000 nM
- MIC (Staphylococcus aureus [3]): 16 µg/mL (≈ 37.9 µM)
- MIC (Staphylococcus aureus [5]): 32 µg/mL (≈ 75.7 µM)
- MIC (Staphylococcus aureus [6]): 4 µg/mL (≈ 9.47 µM)
- IC50 (DNA gyrase): 3900 nM
- inhibition (INH) [9]: Not Active
- MIC (Staphylococcus aureus [10]): 8 µg/mL (≈ 18.9 µM)

Compound: COc1ccc2nccc(CC[C@H]3OC[C@H](NC(=O)C4Cc5ccccc5CO4)CO3)c2c1 (stereo not given in full)
- MIC (Staphylococcus aureus [3]): > 64 µg/mL
- MIC (Staphylococcus aureus [5]): > 64 µg/mL
- MIC (Staphylococcus aureus [6]): > 64 µg/mL
- MIC (Staphylococcus aureus [10]): > 64 µg/mL

Compound: COc1ccc2nccc(CC[C@H]3OC[C@H](NC(=O)C4CCN(C)CC4)CO3)c2c1
- MIC (Staphylococcus aureus [3]): > 64 µg/mL
- MIC (Staphylococcus aureus [5]): > 64 µg/mL
- MIC (Staphylococcus aureus [6]): > 64 µg/mL
- MIC (Staphylococcus aureus [10]): > 64 µg/mL

Compound: COc1ccc2nccc(CC[C@H]3OC[C@H](NC(=O)c4ccccc4)CO3)c2c1
- MIC (Staphylococcus aureus [3]): 4 µg/mL (≈ 10.2 µM)
- MIC (Staphylococcus aureus [5]): > 256 µg/mL
- MIC (Staphylococcus aureus [6]): 8 µg/mL (≈ 20.4 µM)
- MIC (Staphylococcus aureus [10]): 8 µg/mL (≈ 20.4 µM)

Compound: COc1ccc2nccc(CC[C@H]3OC[C@H](NC(=O)[C@H]4CC[C@@H](O)CC4)CO3)c2c1
- MIC (Staphylococcus aureus [3]): > 64 µg/mL
- MIC (Staphylococcus aureus [5]): > 64 µg/mL
- MIC (Staphylococcus aureus [6]): > 64 µg/mL
- MIC (Staphylococcus aureus [10]): > 64 µg/mL
